Calls of active or inactive are those of the source.
Experiments:
[1] = system: A-431; assay: Antiproliferative activity against human A431 cells expressing wild type EGFR assessed as cell growth inhibition measured after 72 hrs by MTT assay; type: functional, cell-based; conditions: A-431, 72 h
Outline: (§1)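 Cells were seeded at 3000–8000/well and allowed 24 h, then exposed to serial compound concentrations for 72 h. MTT (5 mg/mL stock in PBS) was added for 4 h, supernatant removed and DMSO added. IC50, defined as 50% growth inhibition, was derived by nonlinear regression (log inhibitor vs response).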

[2] = system: HCC827; assay: Antiproliferative activity against human HCC827 cells expressing EGFR del19 mutant assessed as cell growth inhibition measured after 72 hrs by MTT assay; type: functional, cell-based; conditions: HCC827, 72 h
Outline: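 HCC827 cells were kept in RPMI-1640 with 10% heat-inactivated FBS, 1% sodium pyruvate, 1% glutamine and 1% penicillin-streptomycin at 37 °C and 5% CO₂, seeded at 3000–8000/well and rested 24 h. Compounds were applied as a concentration series for 72 h. MTT (5 mg/mL stock in PBS) was given for 4 h, then medium was removed and DMSO added. IC50 came from nonlinear regression (log inhibitor vs response).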

[3] = system: NCI-H1975; assay: Antiproliferative activity against human H1975 cells expressing EGFR L858R/T790M mutant assessed as cell growth inhibition measured after 72 hrs by MTT assay; type: functional, cell-based; conditions: NCI-H1975, 72 h
Outline: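 MTT assay on H1975 cells grown in RPMI-1640 with 10% heat-inactivated FBS and 1% penicillin-streptomycin at 37 °C and 5% CO₂. Cells were seeded at 3000–8000 per well and left 24 h, then exposed to a concentration series for 72 h. MTT (5 mg/mL stock in PBS) was added for 4 h, supernatant removed and formazan dissolved in DMSO. IC50 was fitted by nonlinear regression (log inhibitor vs response).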

[4] = system: HepG2; assay: Antiproliferative activity against human HepG2 cells expressing VEGFR2 assessed as cell growth inhibition measured after 72 hrs by MTT assay; type: functional, cell-based; conditions: HepG2, 72 h; outline: as §1
[5] = system: von Hippel-Lindau disease tumor suppressor/Epidermal growth factor receptor (Homo sapiens), P00533+P40337 [L858R,T790M]; assay: Protac activity at VHL/EGFR L858R/T790M mutant in human H1975 cells assessed as induction of degradation of EGFR at 333 nM incubated for 48 hrs measured after compound wash-out for 48 hrs by Western blot analysis; type: cell-based; conditions: NCI-H1975
Outline: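 H1975 cells (RPMI-1640, 10% heat-inactivated FBS) exposed to 333 nM for 48 h. Medium then replaced with compound-free medium, and lysates collected at the stated times. EGFR read by Western blot; n = 2.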

[6] = system: von Hippel-Lindau disease tumor suppressor/Epidermal growth factor receptor (Homo sapiens), P00533+P40337 [UNDEFINED MUTATION]; assay: Protac activity at VHL/EGFR del19 mutant in human HCC827 cells assessed as induction of EGFR degradation at 33 nM incubated for 24 hrs measured following drug wash-out for 24 hrs by Western blot analysis; type: cell-based
Outline: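 HCC827 cells (RPMI-1640, 10% heat-inactivated FBS, 1% sodium pyruvate, 1% glutamine, 37 °C, 5% CO₂) treated at 33 nM for 24 h. Medium then replaced with compound-free medium, and protein harvested at the stated times. EGFR read by Western blot; n = 2.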

[7] = system: von Hippel-Lindau disease tumor suppressor/Epidermal growth factor receptor (Homo sapiens), P00533+P40337 [UNDEFINED MUTATION]; assay: Protac activity at VHL/EGFR del19 mutant in human HCC827 cells assessed as induction of EGFR degradation at 33 nM measured after 24 hrs by Western blot analysis; type: cell-based
Outline: (§2)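 HCC827 cells seeded at 0.5–1 × 10⁶ per well, grown 24 h, then treated at the stated concentrations for 24 h. EGFR^del19 level by Western blot with anti-EGFR antibody and β-actin loading control.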

[8] = system: von Hippel-Lindau disease tumor suppressor/Epidermal growth factor receptor (Homo sapiens), P00533+P40337 [UNDEFINED MUTATION]; assay: Protac activity at VHL/EGFR del19 mutant in human HCC827 cells assessed as induction of EGFR degradation at 333 nM measured after 24 hrs by Western blot analysis; type: cell-based; outline: as §2
[9] = system: von Hippel-Lindau disease tumor suppressor/Epidermal growth factor receptor (Homo sapiens), P00533+P40337 [UNDEFINED MUTATION]; assay: Protac activity at VHL/EGFR del19 mutant in human HCC827 cells assessed as induction of EGFR degradation at 33 nM by Western blot analysis; type: cell-based; conditions: time 12-72 hrs, TDE = time-dependent effect
Outline: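 Time course in HCC827 cells at 33 nM, with protein harvested at each stated time point. EGFR^del19 detected by Western blot.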

[10] = system: von Hippel-Lindau disease tumor suppressor/Epidermal growth factor receptor (Homo sapiens), P00533+P40337 [UNDEFINED MUTATION]; assay: Protac activity at VHL/EGFR del19 mutant in human HCC827 cells assessed as maximal induction of EGFR degradation at 33 nM measured after 48 hrs by Western blot analysis; type: cell-based
Outline: (§3)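 HCC827 cells seeded at 0.5–1 × 10⁶ per well, then treated at the stated concentrations for 48 h. EGFR by Western blot; n = 3. DC₅₀ (concentration giving 50% EGFR loss) by nonlinear regression, log(inhibitor) vs response.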

[11] = target: von Hippel-Lindau disease tumor suppressor/Epidermal growth factor receptor (Homo sapiens, UniProt P00533+P40337); assay: Protac activity at VHL/EGFR del19 mutant in human HCC827 cells assessed as induction of EGFR degradation measured after 48 hrs by Western blot analysis; type: cell-based; outline: as §3
[12] = target: von Hippel-Lindau disease tumor suppressor/Epidermal growth factor receptor (Homo sapiens, UniProt P00533+P40337, T790M/L858R); assay: Protac activity at VHL/EGFR L858R/T790M mutant in human H1975 cells assessed as induction of degradation of EGFR incubated for 48 hrs by Western blot analysis; type: cell-based; conditions: nci-h1975
Outline: (§4)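 H1975 cells exposed to the stated concentrations for 48 h. EGFR by Western blot; n = 3. DC₅₀ by nonlinear regression, log(inhibitor) vs response.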

[13] = system: von Hippel-Lindau disease tumor suppressor/Epidermal growth factor receptor (Homo sapiens), P00533+P40337 [L858R,T790M]; assay: Protac activity at VHL/EGFR L858R/T790M mutant in human H1975 cells assessed as maximal induction of degradation of EGFR incubated for 48 hrs by Western blot analysis relative to control; type: cell-based; conditions: NCI-H1975; outline: as §4
[14] = system: Protein cereblon/Epidermal growth factor receptor (Homo sapiens), P00533+Q96SW2 [UNDEFINED MUTATION]; assay: Protac activity at CRBN/EGFR del19 mutant in human HCC827 cells assessed as induction of EGFR degradation at 333 nM measured after 24 hrs by Western blot analysis; type: cell-based; outline: as §2
[15] = system: Protein cereblon/Epidermal growth factor receptor (Homo sapiens), P00533+Q96SW2 [UNDEFINED MUTATION]; assay: Protac activity at CRBN/EGFR del19 mutant in human HCC827 cells assessed as induction of EGFR degradation at 33 nM measured after 24 hrs by Western blot analysis; type: cell-based; outline: as §2
[16] = system: von Hippel-Lindau disease tumor suppressor/Epidermal growth factor receptor (Homo sapiens), P00533+P40337 [UNDEFINED MUTATION]; assay: Protac activity at VHL/EGFR del19 mutant in human HCC827 cells assessed as induction of EGFR degradation at 33 to 333 nM measured after 24 hrs by Western blot analysis; type: cell-based; conditions: dose 33-333 nM; outline: as §2

Structure (SMILES) | IC50 [1] | IC50 [2] | IC50 [3] | IC50 [4] | Activity [5] | Activity [6] | Activity [7] | Activity [8] | Activity [9] | Emax [10] | DC50 [11] | DC50 [12] | Emax [13] | Activity [14] | Activity [15] | Activity [16]
CN1CCN(c2ccc(Nc3ncc4nc(Nc5ccccc5)n(C5CCCC5)c4n3)cc2)CC1 | 163 nM | 0.82 nM | 430 nM | > 5000 nM | – | – | – | – | – | – | – | – | – | – | – | –
Cc1ncsc1-c1ccc(CNC(=O)[C@@H]2C[C@@H](O)CN2C(=O)[C@@H](NC(=O)CCCCCCCN2CCN(c3ccc(Nc4ncc5nc(Nc6ccccc6)n(C6CCCC6)c5n4)cc3)CC2)C(C)(C)C)cc1 | 330 nM | 0.76 nM | 970 nM | > 5000 nM | Active | Active | Active | inactive | Tde | 74.8% | 3.54 nM | 151 nM | 80.3% | – | – | –
CN(CCOCCOCCN1CCN(c2ccc(Nc3ncc4nc(Nc5ccccc5)n(C5CCCC5)c4n3)cc2)CC1)CC(=O)Nc1cccc2c1CN(C1CCC(=O)NC1=O)C2=O (configuration not stated) | 2670 nM | 1.39 nM | 1210 nM | > 5000 nM | – | – | – | – | – | – | – | – | – | inactive | Active | –
Cc1ncsc1-c1ccc(CNC(=O)[C@@H]2C[C@@H](O)CN2C(=O)[C@@H](NCCOCCOCCOCCOCCN2CCN(c3ccc(Nc4ncc5nc(Nc6ccccc6)n(C6CCCC6)c5n4)cc3)CC2)C(C)(C)C)cc1 | – | 62 nM | 2890 nM | > 5000 nM | – | – | – | – | – | – | – | – | – | – | – | inactive
O=C1CCC(N2Cc3c(NC(=O)CCCCCCCN4CCN(c5ccc(Nc6ncc7nc(Nc8ccccc8)n(C8CCCC8)c7n6)cc5)CC4)cccc3C2=O)C(=O)N1 (configuration not stated) | 240 nM | 2.61 nM | 3780 nM | > 5000 nM | – | – | – | – | – | – | – | – | – | inactive | Active | –
C=CC(=O)Nc1cc(Nc2nccc(-c3cn(C)c4ccccc34)n2)c(OC)cc1N(C)CCN(C)C [OSIMERTINIB] | […] | 0.97 nM | […] | – | – | – | – | – | – | – | – | – | – | – | – | –
CN(CCOCCOCCOCCOCCN1CCN(c2ccc(Nc3ncc4nc(Nc5ccccc5)n(C5CCCC5)c4n3)cc2)CC1)CC(=O)Nc1cccc2c1CN(C1CCC(=O)NC1=O)C2=O (configuration not stated) | 2720 nM | 2.83 nM | 3340 nM | > 5000 nM | – | – | – | – | – | – | – | – | – | inactive | Active | –
